In ChEMBL document CHEMBL1155804, “Brominated diterpenes with antibacterial activity from the red alga Sphaerococcus coronopifolius” (2008):
Converted amounts (≈) assume the structure as drawn.

How the values were obtained:
Type in all cases: functional
Staphylococcus aureus [1] = experiment: Antibacterial activity against Staphylococcus aureus 1199B overexpressing NorA efflux pump after 18 hrs by MTT assay
Method in brief: (§1)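 Broth microdilution MIC in Mueller-Hinton broth supplemented to 20 mg/L Ca2+ and 10 mg/L Mg2+. Overnight cultures were adjusted in 0.9% saline to 5 × 10^5 cfu against a McFarland standard, and the sample was serially diluted in broth. Plates included growth, sterile and 3.125% DMSO controls and were incubated 18 h at 37 °C. MICs were determined in duplicate.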

Staphylococcus aureus [2] = experiment: Antibacterial activity against Staphylococcus aureus […] expressing MsrA macrolide efflux pump after 18 hrs by MTT assay; method in brief: as §1
Staphylococcus aureus [3] = experiment: Antibacterial activity against epidemic methicillin-resistant Staphylococcus aureus 15 after 18 hrs by MTT assay; method in brief: as §1
Staphylococcus aureus [4] = experiment: Antibacterial activity against Staphylococcus aureus ATCC 25923 after 18 hrs by MTT assay; conditions: ATCC 25923, 18 h; method in brief: as §1
Staphylococcus aureus [5] = experiment: Antibacterial activity against methicillin-resistant Staphylococcus aureus XU212 expressing TetK efflux pump after 18 hrs by MTT assay; conditions: XU212, 18 h; method in brief: as §1
Staphylococcus aureus [6] = experiment: Antibacterial activity against epidemic methicillin-resistant Staphylococcus aureus 16 expressing mecA after 18 hrs by MTT assay; method in brief: as §1

Compound	MIC (Staphylococcus aureus [1]) [µg/mL]	MIC (Staphylococcus aureus [2]) [µg/mL]	MIC (Staphylococcus aureus [3]) [µg/mL]	MIC (Staphylococcus aureus [4]) [µg/mL]	MIC (Staphylococcus aureus [5]) [µg/mL]	MIC (Staphylococcus aureus [6]) [µg/mL]
CC(C)[C@@H]1C[C@H](O)C=C2[C@H]3[C@](C)(CC[C@@]21CBr)[C@@H](Br)CC[C@@]3(C)O	16 (≈ 34.5 µM)	16 (≈ 34.5 µM)	16 (≈ 34.5 µM)	16 (≈ 34.5 µM)	16 (≈ 34.5 µM)	16 (≈ 34.5 µM)
CC(C)[C@@H]1C[C@H](OO)C=C2[C@@H]3[C@](C)(O)[C@H](O)C[C@H](Br)[C@@]3(C)CC[C@@]21CBr	16 (≈ 32.2 µM)	16 (≈ 32.2 µM)	16 (≈ 32.2 µM)	32 (≈ 64.5 µM)	16 (≈ 32.2 µM)	16 (≈ 32.2 µM)
CC(C)[C@@H]1CC[C@H](O)[C@H]2[C@H]3[C@@](C)(C=CC(=O)[C@]3(C)O)CC[C@@]21CBr	0.5 (≈ 1.25 µM)	1 (≈ 2.5 µM)	0.5 (≈ 1.25 µM)	0.5 (≈ 1.25 µM)	1 (≈ 2.5 µM)	0.25 (≈ 0.626 µM)
CC(C)[C@@H]1CC[C@H](O)[C@H]2[C@H]3[C@](C)(CC[C@@]21CBr)[C@@H](Br)CC(=O)[C@]3(C)O	32 (≈ 66.6 µM)	32 (≈ 66.6 µM)	128 (≈ 267 µM)	32 (≈ 66.6 µM)	32 (≈ 66.6 µM)	64 (≈ 133 µM)
CC(C)[C@@H]1C[C@H](OO)C=C2[C@@H]3[C@](C)(O)[C@@H](O)C[C@H](Br)[C@@]3(C)CC[C@@]21CBr	16 (≈ 32.2 µM)	16 (≈ 32.2 µM)	16 (≈ 32.2 µM)	32 (≈ 64.5 µM)	16 (≈ 32.2 µM)	16 (≈ 32.2 µM)
CC(C)[C@@H]1CC[C@H](O)[C@H]2[C@H]3[C@](C)(CC[C@@]21CBr)[C@@H](Br)CC[C@]3(C)O	1 (≈ 2.14 µM)	2 (≈ 4.29 µM)	2 (≈ 4.29 µM)	2 (≈ 4.29 µM)	2 (≈ 4.29 µM)	1 (≈ 2.14 µM)
CCn1cc(C(=O)O)c(=O)c2cc(F)c(N3CCNCC3)cc21 [NORFLOXACIN]	32 (≈ 100 µM)	1 (≈ 3.13 µM)	0.5 (≈ 1.57 µM)	0.5 (≈ 1.57 µM)	8 (≈ 25.1 µM)	128 (≈ 401 µM)
